Experimental data taken from ChEMBL document CHEMBL1142735, “Discovery of a new series of centrally active tricyclic isoxazoles combining serotonin (5-HT) reuptake inhibition with alpha2-adrenoceptor blocking activity” (J Med Chem, 2005).

Experiments:
[1] = biological target: Sodium-dependent serotonin transporter (Homo sapiens, UniProt P31645); assay: Binding affinity for serotonin transporter
Summary of the method: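 Human platelet membranes (50 µg protein) in 50 mM Tris-HCl pH 7.4 with 120 mM NaCl and 5 mM KCl. Competition against [3H]paroxetine (0.5 nM), 60 min at 25 °C. Nonspecific binding defined with imipramine (1 µM). Filtration over 0.1% PEI-presoaked GF/B, washed with incubation buffer. Sigmoidal fit of specific binding; Ki via Cheng-Prusoff.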

[2] = biological target: T1, Alpha-2C adrenergic receptor (Homo sapiens, UniProt P18825); assay: Binding affinity for alpha-2C adrenergic receptor
T1 sequence (P18825 whole entry): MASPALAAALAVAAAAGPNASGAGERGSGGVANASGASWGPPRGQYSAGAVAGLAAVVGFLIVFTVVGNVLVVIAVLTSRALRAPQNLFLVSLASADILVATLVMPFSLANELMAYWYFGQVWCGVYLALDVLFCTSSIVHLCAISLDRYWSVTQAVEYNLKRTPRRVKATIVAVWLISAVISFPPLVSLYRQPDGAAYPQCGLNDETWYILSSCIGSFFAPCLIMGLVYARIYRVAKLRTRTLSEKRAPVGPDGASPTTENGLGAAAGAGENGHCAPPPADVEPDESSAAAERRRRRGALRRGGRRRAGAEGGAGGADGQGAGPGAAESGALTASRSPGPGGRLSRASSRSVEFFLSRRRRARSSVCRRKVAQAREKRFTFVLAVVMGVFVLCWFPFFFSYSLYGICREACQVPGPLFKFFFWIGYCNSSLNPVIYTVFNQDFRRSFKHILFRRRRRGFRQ
Summary of the method: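 Human alpha2C receptor stably expressed in CHO cell membranes (5-10 µg protein) in 25 mM glycylglycine, pH 7.6. Competition against [3H]rauwolscine (1 nM), 30 min at 25 °C. Nonspecific binding defined with spiroxatrine (1 µM). Rapid filtration over GF/B, washed with ice-cold 50 mM Tris-HCl pH 8.0, scintillation counting. Sigmoidal curves fitted; Ki by Cheng-Prusoff.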

Sodium-dependent serotonin transporter, sequence (P31645 whole entry): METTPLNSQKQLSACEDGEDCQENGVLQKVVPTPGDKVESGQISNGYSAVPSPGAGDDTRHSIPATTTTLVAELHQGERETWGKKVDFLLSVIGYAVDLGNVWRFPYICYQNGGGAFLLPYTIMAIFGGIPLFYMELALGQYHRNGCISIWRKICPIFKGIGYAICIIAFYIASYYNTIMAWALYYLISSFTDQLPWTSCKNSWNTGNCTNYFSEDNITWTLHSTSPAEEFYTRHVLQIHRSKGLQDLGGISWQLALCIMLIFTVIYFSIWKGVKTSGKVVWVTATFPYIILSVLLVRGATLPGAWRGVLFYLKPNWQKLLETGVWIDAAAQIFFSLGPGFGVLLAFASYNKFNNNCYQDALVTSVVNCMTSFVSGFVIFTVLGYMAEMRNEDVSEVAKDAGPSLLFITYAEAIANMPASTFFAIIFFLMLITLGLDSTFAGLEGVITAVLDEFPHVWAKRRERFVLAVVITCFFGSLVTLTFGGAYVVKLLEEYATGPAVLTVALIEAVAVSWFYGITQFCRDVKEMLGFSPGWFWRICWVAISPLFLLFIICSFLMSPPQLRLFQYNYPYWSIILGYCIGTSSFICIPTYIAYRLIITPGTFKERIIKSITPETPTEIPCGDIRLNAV

Compound: COCC(=O)Oc1ccc2c(c1)OC[C@@H]1C2=NO[C@H]1CN1CCN(C/C(C)=C/c2ccccc2)CC1
- Ki [1]: 5.7 nM
- Ki [2]: 0.2 nM

Compound: C/C(=C\c1ccccc1)CN1CCN(C[C@@H]2ON=C3c4ccc(OC(=O)C5CC5)cc4OC[C@H]32)CC1
- Ki [1]: 26 nM
- Ki [2]: 0.3 nM

Compound: COc1ccc2c(c1)OC[C@@H]1C2=NO[C@H]1CN1CCN(C/C(C)=C/c2ccccc2)CC1
- Ki [2]: 0.2 nM

Compound: CC(=O)Oc1ccc2c(c1)OC[C@@H]1C2=NO[C@H]1CN1CCN(C/C(C)=C/c2ccccc2)CC1
- Ki [1]: 7.7 nM
- Ki [2]: 0.2 nM

Compound: C/C(=C\c1ccccc1)CN1CCN(C[C@@H]2ON=C3c4ccc(OCCN(C)C)cc4OC[C@H]32)CC1
- Ki [1]: 3.5 nM

Compound: C/C(=C\c1ccccc1)CN1CCN(C[C@@H]2ON=C3c4ccc(OC(=O)C(C)(C)C)cc4OC[C@H]32)CC1
- Ki [1]: 12 nM
- Ki [2]: 1.6 nM

Compound: CCOCCOCCOc1ccc2c(c1)OC[C@@H]1C2=NO[C@H]1CN1CCN(C/C(C)=C/c2ccccc2)CC1
- Ki [1]: 17 nM
- Ki [2]: 0.2 nM

Compound: C=CC(=O)Oc1ccc2c(c1)OC[C@@H]1C2=NO[C@H]1CN1CCN(C/C(C)=C/c2ccccc2)CC1
- Ki [1]: 41 nM
- Ki [2]: 0.5 nM

Compound: C/C(=C\c1ccccc1)CN1CCN(C[C@@H]2ON=C3c4ccc(O)cc4OC[C@H]32)CC1
- Ki [1]: 3.6 nM

Compound: COc1cc2c(cc1OC)C1=NO[C@@H](CN3CCN(CCOc4ccc(F)cc4)CC3)[C@@H]1CN2
- Ki [1]: 154 nM
- Ki [2]: 1.6 nM

Compound: CN1C[C@@H]2C(=NO[C@H]2CN2CCN(C/C=C/c3ccccc3)CC2)c2ccccc21
- Ki [1]: 16 nM
- Ki [2]: 4.5 nM

Compound: COc1ccc2c(c1)C=C[C@@H]1C2=NO[C@H]1CN1CCN(Cc2ccc3ccccc3c2)CC1
- Ki [1]: 1.4 nM
- Ki [2]: 6.3 nM

Compound: CCNC(=O)N1C[C@@H]2C(=NO[C@H]2CN2CCN(C/C=C/c3ccccc3)CC2)c2ccccc21
- Ki [1]: 23 nM
- Ki [2]: 2.7 nM

Compound: COc1cc2c(cc1OC)C1=NO[C@@H](CN3CCN(Cc4ccc(Cl)cc4)CC3)[C@@H]1CN2
- Ki [1]: 151 nM
- Ki [2]: 23 nM

Compound: CCOC(=O)N1C[C@@H]2C(=NO[C@H]2CN2CCN(C/C=C/c3ccccc3)CC2)c2ccccc21
- Ki [1]: 2.6 nM
- Ki [2]: 9.8 nM

Compound: COc1cc2c(cc1OC)C1=NO[C@@H](CN3CCN(Cc4ccc5ccccc5c4)CC3)[C@@H]1CN2
- Ki [1]: 1.5 nM
- Ki [2]: 12 nM

Compound: COc1cc2c(cc1OC)N(C)C[C@@H]1C2=NO[C@H]1CN1CCN(CCCC(C)=Cc2ccccc2)CC1
- Ki [1]: 104 nM
- Ki [2]: 4 nM

Compound: C(=C\c1ccccc1)/CN1CCN(C[C@@H]2ON=C3c4ccccc4OC[C@H]32)CC1
- Ki [2]: 1.7 nM

Compound: C1=C[C@@H]2C(=NO[C@H]2CN2CCN(C/C=C/c3ccccc3)CC2)c2ccccc21
- Ki [1]: 106 nM
- Ki [2]: 112 nM

Compound: COc1cc2c(cc1OC)C1=NO[C@@H](CN3CCN(Cc4ccc5ncccc5c4)CC3)[C@@H]1CN2
- Ki [1]: 22 nM
- Ki [2]: > 1000 nM

Compound: C(=C\c1ccccc1)/CN1CCN(C[C@@H]2ON=C3c4ccccc4NC[C@H]32)CC1
- Ki [1]: 84 nM
- Ki [2]: 15 nM

Compound: COc1ccc2c(c1)C=C[C@@H]1C2=NO[C@H]1CN1CCN(C/C=C/c2ccccc2)CC1
- Ki [1]: 7.3 nM
- Ki [2]: 3.9 nM

Compound: COc1cc2c(cc1OC)C1=NO[C@@H](CN3CCN(C/C=C/c4ccccc4)CC3)[C@@H]1CN2
- Ki [1]: 9.7 nM
- Ki [2]: 5.4 nM

Compound: c1ccc2c(c1)NC[C@@H]1C2=NO[C@H]1CN1CCN(Cc2ccc3ccccc3c2)CC1
- Ki [1]: 0.5 nM
- Ki [2]: 9.6 nM

Compound: COc1cc2c(cc1OC)C1=NO[C@@H](CN3CCN(C/C(C)=C/c4ccccc4)CC3)[C@@H]1CN2
- Ki [1]: 8.9 nM
- Ki [2]: 0.1 nM

Compound: C/C(=C\c1ccccc1)CN1CCN(C[C@@H]2ON=C3c4ccc(OC5CCCC5)cc4OC[C@H]32)CC1
- Ki [1]: 56 nM
- Ki [2]: 0.5 nM

Compound: C/C(=C\c1ccccc1)CN1CCN(C[C@@H]2ON=C3c4ccc(OC(=O)c5ccncc5)cc4OC[C@H]32)CC1
- Ki [1]: 13 nM
- Ki [2]: 0.5 nM

Compound: CC(=O)N1C[C@@H]2C(=NO[C@H]2CN2CCN(CCC/C=C/c3ccccc3)CC2)c2ccccc21
- Ki [1]: 61 nM
- Ki [2]: 11 nM

Compound: COCCOc1ccc2c(c1)OC[C@@H]1C2=NO[C@H]1CN1CCN(C/C(C)=C/c2ccccc2)CC1
- Ki [1]: 4.5 nM
- Ki [2]: 0.03 nM
